Reference: ChEMBL document CHEMBL1140227, “Histone deacetylase inhibitors through click chemistry” (J Med Chem, 2008)

Columns and labels:
Type in all cases: functional
NCI-H23 = assay: Growth inhibition of human NCI-H23 cells at 10 uM relative to control; settings: values are per cent of control
Outline: (§1)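 Single-dose preliminary screen in the NCI human cancer cell line panel, run by the NIH. Percent inhibition of cell line growth was calculated by comparison with untreated samples.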

SF-268 = assay: Growth inhibition of human SF268 cells at 10 uM relative to control; settings: values are per cent of control; outline: as §1
OVCAR-3 = assay: Growth inhibition of human OVCAR-3 cells at 10 uM relative to control; settings: values are per cent of control; outline: as §1
PC-3 = assay: Growth inhibition of human PC3 cells at 10 uM relative to control; settings: values are per cent of control; outline: as §1
BT-549 = assay: Growth inhibition of human BT549 cells at 10 uM relative to control; settings: values are per cent of control; outline: as §1
A498 = assay: Growth inhibition of human A498 cells at 10 uM relative to control; settings: values are per cent of control; outline: as §1
Leukemia cell = assay: cells; settings: Homo sapiens
NCI-H460 = assay: Growth inhibition of human NCI-H460 cells at 10 uM relative to control; settings: values are per cent of control; outline: as §1
OVCAR-5 = assay: Growth inhibition of human OVCAR5 cells at 10 uM relative to control; settings: values are per cent of control; outline: as §1
CCRF-CEM = assay: Growth inhibition of human CCRF-CEM cells at 10 uM relative to control; settings: values are per cent of control; outline: as §1
cells [1] = settings: Homo sapiens, Cancer cell lines
U-251 = assay: Growth inhibition of human U251 cells at 10 uM relative to control; settings: values are per cent of control
Outline: (§2)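 Single-dose NCI human tumour cell line screen, run by the NIH. Percent inhibition of cell line growth was calculated by comparison with untreated samples.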

ACHN = assay: Growth inhibition of human ACHN cells at 10 uM relative to control; settings: values are per cent of control; outline: as §1
COLO 205 = assay: Growth inhibition of human COLO205 cells at 10 uM relative to control; settings: values are per cent of control; outline: as §1
M14 = assay: Growth inhibition of human M14 cells at 10 uM relative to control; settings: values are per cent of control; outline: as §1
cells [2] = settings: Homo sapiens, Cancer cell lines; remark: listed apart in the source
DU-145 = assay: Growth inhibition of human DU145 cells at 10 uM relative to control; settings: values are per cent of control; outline: as §1
HL-60(TB) = assay: Growth inhibition of human HL-60(TB) cells at 10 uM relative to control; settings: read-out: INH
Outline: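 Single-dose cell line screen run by the NCI (NIH) in its human cancer cell line panel, which includes the leukemia line HL-60(TB). Percent growth inhibition was calculated by comparison with untreated samples.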

TK-10 = assay: Growth inhibition of human TK10 cells at 10 uM relative to control; settings: values are per cent of control; outline: as §2
HT-29 = assay: Growth inhibition of human HT-29 cells at 10 uM relative to control; settings: values are per cent of control; outline: as §1
cells [3] = settings: Homo sapiens, Cancer cell lines; remark: listed apart in the source
KM12 = assay: Growth inhibition of human KM12 cells at 10 uM relative to control; settings: values are per cent of control; outline: as §1
UO-31 = assay: Growth inhibition of human UO31 cells at 10 uM relative to control; settings: values are per cent of control; outline: as §2
SNB-19 = assay: Growth inhibition of human SNB19 cells at 10 uM relative to control; settings: values are per cent of control; outline: as §1
cells [4] = settings: Homo sapiens, Cancer cell lines; remark: listed apart in the source
HCC 2998 = assay: Growth inhibition of human HCC2998 cells at 10 uM relative to control; settings: values are per cent of control; outline: as §1
CAKI-1 = assay: Growth inhibition of human Caki1 cells at 10 uM relative to control; settings: values are per cent of control; outline: as §1
IGROV-1 = assay: Growth inhibition of human IGROV1 cells at 10 uM relative to control; settings: values are per cent of control; outline: as §1
OVCAR-8 = assay: Growth inhibition of human OVCAR8 cells at 10 uM relative to control; settings: values are per cent of control; outline: as §1
MDA-MB-435 = assay: Growth inhibition of human MDA-MB-435 cells at 10 uM relative to control; settings: values are per cent of control; outline: as §1
MDA-MB-231 = assay: Growth inhibition of human MDA-MB-231 cells at 10 uM relative to control; settings: values are per cent of control; outline: as §1
SF-295 = assay: Growth inhibition of human SF295 cells at 10 uM relative to control; settings: values are per cent of control; outline: as §1

O=C(/C=C/c1cn(CCc2ccccc2)nn1)NO
growth, % of control at 10 µM (NCI-H23): 68.4%
growth, % of control at 10 µM (SF-268): 57.2%
growth, % of control at 10 µM (OVCAR-3): 61.3%
growth, % of control at 10 µM (PC-3): 37.2%
growth, % of control at 10 µM (BT-549): 78%
growth, % of control at 10 µM (A498): 52.4%
inhibition at 10 µM (Leukemia cell): 7%
growth, % of control at 10 µM (NCI-H460): 62.5%
growth, % of control at 10 µM (OVCAR-5): 23.5%
growth, % of control at 10 µM (CCRF-CEM): 7.44%
growth percent at 10 µM (cells [1]): 40%
growth, % of control at 10 µM (U-251): 40.7%
growth, % of control at 10 µM (ACHN): 29.3%
growth, % of control at 10 µM (COLO 205): 53.9%
growth, % of control at 10 µM (M14): 44.7%
growth percent at 10 µM (cells [2]): 46%
growth, % of control at 10 µM (DU-145): 35.5%
growth, % of control at 10 µM (HL-60(TB)): -10.7%
growth, % of control at 10 µM (TK-10): 57.7%
growth, % of control at 10 µM (HT-29): 56.9%
inhibition at 10 µM (cells [3]): 48%
growth, % of control at 10 µM (KM12): 67.8%
growth, % of control at 10 µM (UO-31): 37.4%
growth, % of control at 10 µM (SNB-19): 90%
inhibition at 10 µM (cells [4]): 58%
growth, % of control at 10 µM (HCC 2998): 69.2%
growth, % of control at 10 µM (CAKI-1): 52.9%
growth, % of control at 10 µM (IGROV-1): 44.6%
growth, % of control at 10 µM (OVCAR-8): 26.5%
growth, % of control at 10 µM (MDA-MB-435): 21.9%
growth, % of control at 10 µM (MDA-MB-231): 60.3%
growth, % of control at 10 µM (SF-295): 51.8%
